Calls of active or inactive are those of the source. The calls are words filed in the database; no cut-off is given here.
Key:
MDA-MB-231 [1] = assay: Cytotoxicity against human MDA-MB-231 cells assessed as decrease in cell viability after 48 hrs by MTS assay; type: functional; conditions: MDA-MB-231, 48 h
Summary of the method: (§1)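 Cells grown at 37 °C, 5% CO2, with 10% FBS and penicillin/streptomycin: MDA-MB-231, JIMT1 and DU145 in DMEM, PC3 in F12K, BT474 in Hybricare, MiaPaCa2 in DMEM plus 2.5% horse serum. Cells (7500–9000/well) were plated for 24 h, then exposed to 0–20 µM for 48 h. MTS was added for 1–4 h and OD490 read, blank-subtracted, relative to vehicle. CC50 was read from plots; mean ± SD, six independent determinations.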

PC-3 [2] = assay: Cytotoxicity against human PC3 cells assessed as decrease in cell viability after 48 hrs by MTS assay; type: functional; conditions: PC-3, 48 h; summary of the method: as §1
BT-474 [3] = assay: Cytotoxicity against human BT474 cells assessed as decrease in cell viability after 48 hrs by MTS assay; type: functional; conditions: BT-474, 48 h; summary of the method: as §1
DU-145 [4] = assay: Cytotoxicity against human DU145 cells assessed as decrease in cell viability after 48 hrs by MTS assay; type: functional; conditions: DU-145, 48 h; summary of the method: as §1
MIA PaCa-2 [5] = assay: Cytotoxicity against human MIAPaCa2 cells assessed as decrease in cell viability after 48 hrs by MTS assay; type: functional; conditions: MIA PaCa-2, 48 h; summary of the method: as §1
JIMT-1 [6] = assay: Cytotoxicity against human JIMT1 cells assessed as decrease in cell viability after 48 hrs by MTS assay; type: functional; conditions: JIMT-1, 48 h; summary of the method: as §1
BT-474 [7] = assay: Cytotoxicity against human BT474 cancer stem cell spheroids assessed as decrease in cell viability up to 20 uM after 3 days by MTS assay
BT-474 [8] = assay: Induction of disintegration of human BT474 cancer stem cell spheroids at 20 uM after 3 days by microscopic method; type: functional, cell-based
Summary of the method: (§2)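 BT474 stem-cell spheroids (ALDH1-sorted, formed over 6 days in Mammocult on ultra-low adhesion plates) exposed to 0, 7.5 or 20 µM for 3 days. Integrity was judged by light microscopy at ×10 against untreated spheroid wells.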

BT-474 [9] = assay: Induction of disintegration of human BT474 cancer stem cell spheroids at 7.5 uM after 3 days by microscopic method; type: functional, cell-based; summary of the method: as §2
JIMT-1 [10] = assay: Cytotoxicity against human JIMT1 cells assessed as decrease in cell viability at 2 to 8 uM in presence of pan-caspase inhibitor Q-VD-OPh after 48 hrs by MTS assay; type: functional, cell-based
Summary of the method: (§3)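 DU145 or JIMT1 cells seeded for 24 h, then given 40 µM pan-caspase inhibitor along with varying compound concentrations. Incubation continued 48 h, then MTS (20% v/v) for 1–4 h, OD490 read. Values are blank-subtracted and relative to vehicle controls; mean ± SD.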

DU-145 [11] = assay: Cytotoxicity against human DU145 cells assessed as decrease in cell viability at 2 to 8 uM in presence of pan-caspase inhibitor Q-VD-OPh after 48 hrs by MTS assay; type: functional, cell-based; summary of the method: as §3
BT-474 [12] = assay: Cytotoxicity against human BT474 cancer stem cell spheroids assessed as cell viability at 20 uM after 3 days by MTS assay relative to control; conditions: BT-474, 72 h
DU-145 [13] = assay: Induction of morphological changes in human DU145 cells at 6 uM after 4 hrs by bright field microscopic method; type: functional, cell-based
Summary of the method: (§4)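 DU145 and JIMT1 grown in DMEM with 10% FBS and antibiotics, plated 24 h, then given 4–6 µM for 5–6 h (legend: 4 h). Ethidium homodimer-1 was added at 2 µM final, and cells were examined by bright-field and fluorescence microscopy at ×20. Controls: untreated cells, and 0.01% Triton X-100 for 10 min.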

DU-145 [14] = assay: Cytotoxicity against human DU145 cells assessed as cell viability at 4 to 10 uM after 48 hrs by MTS assay relative to control; type: functional; summary of the method: as §1
BT-549 [15] = assay: Cytotoxicity against human BT549 cells assessed as decrease in cell viability after 48 hrs by MTS assay; type: functional; conditions: BT-549, 48 h
U-251 [16] = assay: Cytotoxicity against human U251 cells assessed as decrease in cell viability after 48 hrs by MTS assay; type: functional; conditions: U-251, 48 h
Summary of the method: (§5)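 Exponentially growing cells (7500–9000/well) were seeded for 24 h, then given compound at 0–20 µM for a further 48 h. MTS reagent (20% v/v) was added for 1–4 h and OD490 read. Blanks were cell-free media wells, and viability was expressed relative to vehicle controls. CC50 was read from viability plots; mean ± SD of six independent determinations.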

MDA-MB-231 [17] = assay: Cytotoxicity against human MDA-MB-231 cells assessed as decrease in cell viability at 6 uM after 48 hrs by MTS assay relative to control; type: functional
JIMT-1 [18] = assay: Membranolytic activity in human JIMT1 cells at 6 uM after 4 hrs by ethidium homodimer-1 staining-based fluorescence microscopic method; type: functional, cell-based; summary of the method: as §4
Hs-578T [19] = assay: Cytotoxicity against human Hs 578T cells assessed as decrease in cell viability after 48 hrs by MTS assay; type: functional
A2780S [20] = assay: Cytotoxicity against human A2780S cells assessed as cell viability at 4 to 8 uM after 48 hrs by MTS assay relative to control; type: functional; summary of the method: as §5
PC-3 [21] = assay: Cytotoxicity against human PC3 cells assessed as cell viability at 4 to 10 uM after 48 hrs by MTS assay relative to control; type: functional; summary of the method: as §1
A2780S [22] = assay: Cytotoxicity against human A2780S cells assessed as decrease in cell viability after 48 hrs by MTS assay; type: functional; summary of the method: as §5
BT-474 [23] = assay: Cytotoxicity against human BT474 cancer stem cell spheroids assessed as decrease in cell viability at 2 to 10 uM after 3 days by MTS assay
[24] = Cytotoxicity against human A2780C/P cells assessed as decrease in cell viability after 48 hrs by MTS assay; type: functional; summary of the method: as §5
JIMT-1 [25] = assay: Cytotoxicity against human JIMT1 cells assessed as cell viability at 4 to 10 uM after 48 hrs by MTS assay relative to control; type: functional; summary of the method: as §1
MDA-MB-453 [26] = assay: Cytotoxicity against human MDA-MB-453 cells assessed as decrease in cell viability after 48 hrs by MTS assay; type: functional; conditions: MDA-MB-453, 48 h
DU-145 [27] = assay: Membranolytic activity in human DU145 cells at 6 uM after 4 hrs by ethidium homodimer-1 staining-based fluorescence microscopic method; type: functional, cell-based; summary of the method: as §4
Hs-578T [28] = assay: Cytotoxicity against human Hs 578T cells assessed as decrease in cell viability at 6 uM after 48 hrs by MTS assay relative to control; type: functional
JIMT-1 [29] = assay: Induction of morphological changes in human JIMT1 cells at 6 uM after 4 hrs by bright field microscopic method; type: functional, cell-based; summary of the method: as §4
BT-549 [30] = assay: Cytotoxicity against human BT549 cells assessed as decrease in cell viability at 6 uM after 48 hrs by MTS assay relative to control; type: functional
BT-474 [31] = assay: Cytotoxicity against human BT474 cancer stem cell spheroids assessed as cell viability at 10 uM after 3 days by MTS assay relative to control; conditions: BT-474, 72 h
MDA-MB-231 [32] = assay: Cytotoxicity against human MDA-MB-231 cells assessed as cell viability at 4 to 10 uM after 48 hrs by MTS assay relative to control; type: functional; summary of the method: as §1
MIA PaCa-2 [33] = assay: Cytotoxicity against human MIAPaCa2 cells assessed as cell viability at 4 to 10 uM after 48 hrs by MTS assay relative to control; type: functional; summary of the method: as §1
[34] = Cytotoxicity against human A2780C/P cells assessed as cell viability at 4 to 8 uM after 48 hrs by MTS assay relative to control; type: functional; summary of the method: as §5
U-251 [35] = assay: Cytotoxicity against human U251 cells assessed as cell viability at 4 to 8 uM after 48 hrs by MTS assay relative to control; type: functional; summary of the method: as §5
[36] = Cytotoxicity against human U87 cells assessed as cell viability at 4 to 8 uM after 48 hrs by MTS assay relative to control; type: functional, U-87MG ATCC; summary of the method: as §5
MDA-MB-468 [37] = assay: Cytotoxicity against human MDA-MB-468 cells assessed as decrease in cell viability after 48 hrs by MTS assay; type: functional; conditions: MDA-MB-468, 48 h
BT-474 [38] = assay: Cytotoxicity against human BT474 cells assessed as cell viability at 4 to 10 uM after 48 hrs by MTS assay relative to control; type: functional; summary of the method: as §1
[39] = Ratio of compound concentration showing <20% hemolysis in ovine erythrocytes to CC50 for human BT474 cells
MDA-MB-453 [40] = assay: Cytotoxicity against human MDA-MB-453 cells assessed as decrease in cell viability at 6 uM after 48 hrs by MTS assay relative to control; type: functional
[41] = Cytotoxicity against human U87 cells assessed as decrease in cell viability after 48 hrs by MTS assay; type: functional, U-87MG ATCC; conditions: U-87 MG; summary of the method: as §5
MDA-MB-468 [42] = assay: Cytotoxicity against human MDA-MB-468 cells assessed as decrease in cell viability at 6 uM after 48 hrs by MTS assay relative to control; type: functional

O=C(O)CCCc1ccc(N(CCCl)CCCl)cc1 [CHLORAMBUCIL]
CC50 (MDA-MB-231 [1]): > 150 µM
CC50 (PC-3 [2]): > 150 µM
CC50 (BT-474 [3]): > 150 µM
CC50 (DU-145 [4]): > 150 µM
CC50 (MIA PaCa-2 [5]): > 150 µM
CC50 (JIMT-1 [6]): > 150 µM

NCCCCCCCCCCCCO[C@@H]1O[C@H](CN)[C@@H](O)[C@H](O)[C@H]1N
Activity (BT-474 [7]): inactive
CC50 (MDA-MB-231 [1]): > 20 µM
CC50 (PC-3 [2]): > 20 µM
Activity (BT-474 [8]): inactive
CC50 (BT-474 [3]): > 20 µM
CC50 (DU-145 [4]): > 20 µM
CC50 (MIA PaCa-2 [5]): > 20 µM
Activity (BT-474 [9]): inactive
CC50 (JIMT-1 [6]): > 20 µM

COc1cccc2c1C(=O)c1c(O)c3c(c(O)c1C2=O)C[C@@](O)(C(=O)CO)C[C@@H]3O[C@H]1C[C@H](N)[C@H](O)[C@H](C)O1
Activity (BT-474 [7]): Active
Activity (JIMT-1 [10]): inactive
Activity (BT-474 [9]): inactive
Activity (DU-145 [11]): inactive

CCCCCCCCCCCCCCCCOC[C@H](CO[C@@H]1O[C@H](CN)[C@@H](O)[C@H](O)[C@H]1NCCCCCCCCCCCCN)OC
CC50 (MDA-MB-231 [1]): 5.5 µM
CC50 (PC-3 [2]): 8.5 µM
Activity (BT-474 [8]): Active
CC50 (BT-474 [3]): 13.5 µM
CC50 (DU-145 [4]): 7.5 µM
CC50 (MIA PaCa-2 [5]): 8.5 µM
Activity (BT-474 [9]): Active
CC50 (JIMT-1 [6]): 8 µM
viability at 20 µM (BT-474 [12]): 0%

CCCCCCCCCCCCCCCCOC[C@H](CO[C@@H]1O[C@H](CNCCCCCCCCCCCCN)[C@@H](O)[C@H](O)[C@H]1N)OC
Activity (DU-145 [13]): Active
Activity (DU-145 [14]): 0%
CC50 (BT-549 [15]): 2.5 µM
CC50 (U-251 [16]): 2.6 µM
Activity (MDA-MB-231 [17]): >95%
Activity (JIMT-1 [18]): inactive
CC50 (Hs-578T [19]): 1.8 µM
Activity (A2780S [20]): 0%
Activity (PC-3 [21]): 0%
CC50 (A2780S [22]): 2.4 µM
Activity (BT-474 [23]): Active
CC50 [24]: 3.8 µM
CC50 (MDA-MB-231 [1]): 1.5 µM
Activity (JIMT-1 [25]): 0%
CC50 (MDA-MB-453 [26]): 4 µM
Activity (JIMT-1 [10]): Active
CC50 (PC-3 [2]): 2 µM
Activity (DU-145 [27]): inactive
Activity (Hs-578T [28]): >95%
Activity (JIMT-1 [29]): Active
Activity (BT-474 [8]): Active
CC50 (BT-474 [3]): 1.6 µM
Activity (BT-549 [30]): >95%
viability at 10 µM (BT-474 [31]): 2%
Activity (MDA-MB-231 [32]): 0%
Activity (MIA PaCa-2 [33]): 0%
Activity [34]: 0%
CC50 (DU-145 [4]): 3.8 µM
Activity (U-251 [35]): 0%
Activity [36]: 0%
CC50 (MDA-MB-468 [37]): 2 µM
CC50 (MIA PaCa-2 [5]): 4 µM
Activity (BT-474 [38]): 0%
Ratio [39]: 15
Activity (BT-474 [9]): Active
CC50 (JIMT-1 [6]): 3.4 µM
viability at 20 µM (BT-474 [12]): 0%
Activity (MDA-MB-453 [40]): >95%
Activity (DU-145 [11]): Active
CC50 [41]: 2.5 µM
Activity (MDA-MB-468 [42]): >95%

CCCCCCCCCCCCCCCCOC[C@H](CO[C@@H]1O[C@H](CO)[C@@H](O)[C@H](O)[C@H]1N)OC
Activity (BT-474 [23]): Active
CC50 (MDA-MB-231 [1]): 7.1 µM
CC50 (PC-3 [2]): 13.5 µM
CC50 (BT-474 [3]): 8 µM
CC50 (DU-145 [4]): 10 µM
CC50 (MIA PaCa-2 [5]): 9 µM
CC50 (JIMT-1 [6]): 9 µM
